Data set [1] concerns Mus musculus. The data set can be described thus: Antidepressant activity in pargyline-pretreated mouse assessed as potentiation of serotonin-induced tremor, head movements, abducted limbs and irritability at 25 mg/kg, po treated 1 hr prior to serotonin-challenge. The data set is classed as functional, organism-based. Also noted: dose 25 mg/kg. The essentials: (§1)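 Mice received pargyline 40 mg/kg po, then the test drug po. They were challenged with 5-hydroxytryptophan 100 mg/kg ip either 1 or 4 hr later. Central responses were rated on the 1–3 scale (slight, moderate, marked). Three mice per dose.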

Data set [2] concerns Mus musculus. The data set can be described thus: Antidepressant activity in pargyline-pretreated mouse assessed as potentiation of serotonin-induced tremor, head movements, abducted limbs and irritability at 50 mg/kg, po treated 1 hr prior to serotonin-challenge. The data set is classed as functional, organism-based. Also noted: dose 50 mg/kg. The essentials: as §1
The subject of data set [3] is Mus musculus. The data set can be described thus: Antidepressant activity in pargyline-pretreated mouse assessed as potentiation of serotonin-induced tremor, head movements, abducted limbs and irritability at 100 mg/kg, po treated 1 hr prior to serotonin-challenge. Details: dose 100 mg/kg. The data set is classed as functional, organism-based. The essentials:
as §1

Data set [4] concerns Mus musculus. Kind of data set: Antidepressant activity in pargyline-pretreated mouse assessed as potentiation of serotonin-induced tremor, head movements, abducted limbs and irritability at 25 mg/kg, po treated 4 hrs prior to serotonin-challenge. The data set is classed as functional, organism-based. Details: dose 25 mg/kg. The procedure, abridged:
as §1

In data set [5] the test system is Mus musculus. The data set can be described thus: Antidepressant activity in pargyline-pretreated mouse assessed as potentiation of serotonin-induced tremor, head movements, abducted limbs and irritability at 50 mg/kg, po treated 4 hrs prior to serotonin-challenge. The data set is classed as functional, organism-based. Also noted: dose 50 mg/kg. The essentials: as §1

The test system of data set [6] is Mus musculus. The data set can be described thus: Antidepressant activity in pargyline-pretreated mouse assessed as potentiation of serotonin-induced tremor, head movements, abducted limbs and irritability at 100 mg/kg, po treated 4 hrs prior to serotonin-challenge. The data set is classed as functional, organism-based. Details: dose 100 mg/kg. The essentials:
as §1

The test system of data set [7] is Mus musculus. The data set can be described thus: Antipsychotic activity in po dosed mouse assessed as change in methamphetamine-induced hyperactivity. The data set is classed as functional. The essentials: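 Mice were given test compound orally […] with a 4-hr pretreatment, then methamphetamine 3 mg/kg sc. Three mice were placed per photocell motor-activity chamber, with nine mice per dose. Photocell counts (mean ± SE) were compared with methamphetamine-treated controls and expressed as % change. Significance (p < 0.05) was tested by analysis of variance, then t test or Mann-Whitney U test.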

The subject of data set [8] is Mus musculus. Kind of data set: Antidepressant activity in pargyline-pretreated mouse assessed as potentiation of DL-DOPA-induced jumping, fighting and squeaking at 25 mg/kg, po treated 4 hrs prior to DL-DOPA-challenge. The data set is classed as functional, organism-based. Also noted: dose 25 mg/kg. The essentials:
(§2)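 Mice were pretreated with pargyline 40 mg/kg po, given the test drug po 4 hr before the challenge, then challenged with DL-Dopa 200 mg/kg. The motor response (motor activity, jumping, fighting, squeaking/irritability) was graded slight (1), moderate (2) or marked (3). Four mice per dose.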

The test system of data set [9] is Mus musculus. Kind of data set: Antidepressant activity in pargyline-pretreated mouse assessed as potentiation of DL-DOPA-induced jumping, fighting and squeaking at 100 mg/kg, po treated 4 hrs prior to DL-DOPA-challenge. The data set is classed as functional, organism-based. Also noted: dose 100 mg/kg. The procedure, abridged:
as §2

The test system of data set [10] is Mus musculus. The data set can be described thus: Antipsychotic activity in mouse assessed as change in methamphetamine-induced hyperactivity at 50 mg/kg, po relative to control. The data set is classed as functional. The procedure, abridged: (§3)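 Mice were premedicated po with the test compound, then given methamphetamine 3 mg/kg sc. Motor activity was counted in photocell chambers, three mice per chamber and nine per dose. Counts are mean ± SE, expressed as % change from methamphetamine-only controls. Analysis was ANOVA followed by t test or Mann-Whitney U, with p < 0.05.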

The subject of data set [11] is Mus musculus. Kind of data set: Antipsychotic activity in mouse assessed as change in methamphetamine-induced hyperactivity at 5 mg/kg, po relative to control. Details: dose 5 mg/kg. The data set is classed as functional, organism-based. The essentials: as §3
A short description of data set [12]: Toxicity in ip dosed mouse. The data set is classed as organism-based. Conditions: in vivo.
Data set [13] in a line: Toxicity in po dosed mouse. Conditions: in vivo. The data set is classed as organism-based.
The subject of data set [14] is Mus musculus. The data set can be described thus: Antidepressant activity in pargyline-pretreated mouse assessed as potentiation of DL-DOPA-induced jumping, fighting and squeaking at 5 mg/kg, po treated 4 hrs prior to DL-DOPA-challenge. The data set is classed as functional, organism-based. Details: dose 5 mg/kg. The essentials:
as §2

For data set [15], the system named is Mus musculus. Kind of data set: Antidepressant activity in pargyline-pretreated mouse assessed as potentiation of DL-DOPA-induced jumping, fighting and squeaking at 10 mg/kg, po treated 4 hrs prior to DL-DOPA-challenge. The data set is classed as functional, organism-based. Details: dose 10 mg/kg. The essentials:
as §2

Data set [16] has as its system Mus musculus. The data set can be described thus: Antidepressant activity in pargyline-pretreated mouse assessed as potentiation of DL-DOPA-induced jumping, fighting and squeaking at 20 mg/kg, po treated 4 hrs prior to DL-DOPA-challenge. The data set is classed as functional, organism-based. Details: dose 20 mg/kg. The essentials:
as §2

In data set [17] the test system is Mus musculus. The data set can be described thus: Antipsychotic activity in mouse assessed as change in methamphetamine-induced hyperactivity at 10 mg/kg, po relative to control. The data set is classed as functional. The procedure, abridged: as §3
For data set [18], the system named is Mus musculus. Kind of data set: Antipsychotic activity in mouse assessed as change in methamphetamine-induced hyperactivity at 20 mg/kg, po relative to control. The data set is classed as functional. The essentials:
as §3

Active and inactive are the calls of the source. The rule behind the calls is not given here.

A word on the ED50: it is the midpoint of the dose-response relation. On to `CN(C)CCCN1c2ccccc2CCc2ccc(Cl)cc21` [CLOMIPRAMINE], for which the outcome in data set [1], in data set [2], in [3], in data set [4], in data set [5] and in data set [6] was Active. In addition, the ED50 in data set [7] was determined as 5 mg/kg.
Turning to `CN1C2CCC1CC(C1(O)c3ccccc3CCc3ccccc31)C2` (stereo not given), the outcome in data set [8] and in data set [9] was Active. Moreover, the Activity in data set [10] turned out to be 11%. In addition, the result in [11] was inactive.
Turning to `CN1CC2C(C1)C21c2ccccc2CCc2ccc(Cl)cc21` (stereo not given), the outcome in data set [8], in data set [9], in [3], in data set [4], in data set [5] and in data set [6] was Active. Further, the result in data set [1], in data set [2] and in data set [11] was inactive. In data set [10], the Activity was determined as 29%.
Regarding `CN(C)C1CCCCC(=C2c3ccccc3CCc3ccccc32)C1` (stereo not given), the result in data set [8] and in [9] was Active. The result in data set [1], in [2], in data set [3] and in [11] was inactive. Besides, the Activity in data set [10] was determined as 11%.
Broadly, the LD50 is the dose expected to kill half of the subjects tested. `CN1C2CCC1CC(=C1c3ccccc3CCc3ccccc31)C2`: the outcome in data set [8], in data set [1], in [2], in data set [4], in data set [5] and in [6] was inactive. The result in data set [11] was inactive. The result in data set [9] and in data set [3] was Active. The LD50 in data set [12] is 30 mg/kg; in [13], 100 mg/kg. Moreover, in [10], the Activity stood at 14%.
As to `CN(C)C1C=C(C2c3ccccc3C=Cc3ccccc32)CCC1` (stereo not given), the result in [14], in data set [1], in [4] and in [11] was inactive. Moreover, the result in data set [15], in [16], in data set [8], in [9], in [2] and in [3] was Active. The outcome in [5] and in data set [6] was Active. In data set [10], the Activity amounted to 23%.
For `CN(C)CCCN1c2ccccc2CCc2ccccc21` [IMIPRAMINE], the outcome in data set [14] and in data set [11] was inactive. The outcome in data set [15], in [8] and in data set [9] was Active. Moreover, the Activity in data set [17] is 19%; in data set [18] it was 32%.

(Values after ChEMBL document CHEMBL3272328, “Novel analogs of tricyclic psychopharmacological agents” (J Med Chem, 1976).)
